# Assay outcomes (PubChem)
# Diaphorase inh: inhibits diaphorase or chemically oxidizes, flagging diaphorase assay artifacts; inhibition, % at 20 µM; AID 1217; diaphorase resazurin-to-resorufin fluorescence, NADH, 16 min; bacterial (C. kluyveri) enzyme, not human; hit rate 0.69% among 190,000;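 active = primary screen inhibition at 20 µM above a set limit, cut at about 50% in these data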;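 also: plate controls were DMSO with full reaction for no effect and wells lacking NADH for full effect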
#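 Test system: bacterial diaphorase enzyme (C. kluyveri); Quantity: 0.14 U/mL diaphorase, enzyme working solution; Times: reaction incubation of 16 min at room temperature; Measured by: fluorescence of resorufin formed from resazurin, Ex 544/Em 590 nm; Benchmarks: positive control minus NADH, DMSO neutral control.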
# PMI activator: phosphomannose isomerase (human) activation; hit rate 0.005% among 190,000; purified human PMI, coupled resazurin fluorescence, 20 min; hits give high values; 1 = vehicle control, 0 substrate-free wells; P34949; activation factor at 20 µM;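 active = activation factor of 2 or more at 20 µM, relative to plate controls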
# Target sequence (P34949 whole entry, looked up): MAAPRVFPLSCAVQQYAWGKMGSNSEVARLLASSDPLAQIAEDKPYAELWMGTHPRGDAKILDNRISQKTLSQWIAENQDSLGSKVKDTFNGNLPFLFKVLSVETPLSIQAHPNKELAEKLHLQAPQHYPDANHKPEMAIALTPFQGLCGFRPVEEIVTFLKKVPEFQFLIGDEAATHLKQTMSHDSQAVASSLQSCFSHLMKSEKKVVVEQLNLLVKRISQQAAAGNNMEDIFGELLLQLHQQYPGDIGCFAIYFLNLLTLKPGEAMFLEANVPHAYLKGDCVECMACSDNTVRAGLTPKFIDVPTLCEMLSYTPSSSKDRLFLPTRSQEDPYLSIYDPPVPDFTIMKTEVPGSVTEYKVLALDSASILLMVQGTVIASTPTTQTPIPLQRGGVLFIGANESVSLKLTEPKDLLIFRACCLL
# PMI act hi M6P: increases human PMI activity with near-saturating mannose 6-phosphate; AID 1216; hit rate 0.34% among 190,000; coupled PMI enzyme assay, resazurin fluorescence, 20 min; hits give high values; 1 = untreated enzyme, 0 = substrate-free blank; P34949; activation factor at 20 µM;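 active = activation factor of 2 or more at 20 µM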
#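 Test system: human phosphomannose isomerase with PGI, G6PDH, diaphorase coupling enzymes / Doses: 20 µM compound, 1% DMSO / Times: enzyme reaction with compound 20 min at room temperature / Measured by: Diaphorase-driven resazurin-to-resorufin fluorescence, excitation 544, emission 590 nm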
# Redox H2O2 prof: compounds producing H2O2 with reducing agent – biochemical, NIH compound library profiling, artefact control for MLSCN library redox annotation, primary screen. DTT-dependent redox cycling H2O2, phenol red/HRP absorbance; 100% = 100 µM peroxide control, 0% = buffer. activation, % at 10 µM. hit rate 0.03% among 200,000;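 active = activation of at least 50% relative to the plate's high and low controls in the primary single-dose screen; inactive = activation below 50%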;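 also: compound incubated with DTT at 0.8 mM final as the reducing agent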
# Diaphorase act: counter-screen for diaphorase-based assays: diaphorase activators and chemical reducers; Diaphorase/resazurin coupled assay, resorufin fluorescence, 16 min; hits give high values; 1 = vehicle wells, 0 = NADH-free wells; activation factor at 20 µM; hit rate 0.005% among 190,000;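 active = diaphorase activity raised at least twofold by the compound at 20 µM; inactive = activation factor below 2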
#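 Material: purified diaphorase enzyme from Clostridium kluyveri; Also added: 0.114 mM NADH and 0.1 mM resazurin, final amounts; Doses: single compound dose of 20 µM, 1% DMSO final; Times: 16 min enzyme reaction, ambient temperature; Detection: resorufin fluorescence, excitation 544 nm, emission 590 nm; Measure: increased resorufin signal from activators or reducing compounds.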
# G6PDH counter: counter-screen for G6PDH assay hits: L. mesenteroides G6PDH inhibition; hit rate 0.12% among 200,000; Purified L. mesenteroides G6PDH, diaphorase/resazurin coupled fluorescence, 45 min; inhibition, % at 5 µM; in the data active = inhibition above about 50%
# Numbers without * were called inactive; . = not tested or not shown. Compounds with a hit are over-represented: about 1.1% of the library has one in this group of screens.
SMILES,Diaphorase inh,PMI activator,PMI act hi M6P,Redox H2O2 prof,Diaphorase act,G6PDH counter
COc1cc(CNc2ccc3[nH]c(=O)[nH]c3c2)cc(Br)c1OCC(=O)NC(C)(C)C,40,0.7,0.7,0,0.6,2
Oc1ccc(CN2CCN(Cc3ccccc3)CC2)c2cccnc12,.,.,.,2,.,.
COc1ccc(/C(C)=N/Nc2ccc(C(=O)O)cc2)cc1OC,5,1.8,2.5*,0,1,11
O=Cc1c(Sc2ccccc2)nc2ccccn2c1=O,6,1,1.1,0,0.9,4
O=C(NNC(=O)c1cc(O)c(O)c(O)c1)NC1CCCCC1,50*,0.5,0.9,-4,0.5,15
CCOC(=O)Cc1c(C)nc(Cc2ccc(OC(C)C)cc2)[nH]c1=O,9,1.1,1.1,-1,0.9,6
COc1cc(CNc2ccc(N3CCCC3)cc2)cc(Cl)c1OC,55*,0.2,0.3,0,0.5,41
CCCN(CCC)S(=O)(=O)c1ccc(Cl)c(OC)c1,-4,1,1,-1,1,5
Cc1cc(C)nc(SCc2ccc(C(=O)N/N=C/C3CCCCC3)cc2)n1,17,0.8,0.9,0,0.8,3
Cn1cccc1-c1cc(C(=O)N/N=C/c2cccc(O)c2)[nH]n1,27,1,0.9,-1,0.7,8
CC/C(=N\NC(=O)c1ccc(CN(C)S(=O)(=O)c2ccc(C)cc2)cc1)c1ccc(OC(F)F)cc1,8,0.9,1,0,0.9,3
COc1ccc2[nH]c3c(=O)n(CCCCC(=O)NCCC(C)C)c(=S)[nH]c3c2c1,-4,1.2,1.1,-2,1,-1
CN(C)c1cccc2c(/C=N/O)ccc(N(C)C)c12,22,0.8,0.5,-1,0.8,5
CC(C)C(=O)N/N=C/c1ccc(OCc2ccccc2)cc1,15,0.9,0.9,1,0.9,6
O=C(CCCCCNc1nc(=S)[nH]c2ccccc12)N1CCN(c2ccccn2)CC1,52*,0.9,0.9,-3,0.5,2
NNC1=N[C@H]2CS(=O)(=O)C[C@H]2S1,4,1,1.1,-1,1,-3
CC(Nc1cc(N2CCN(S(C)(=O)=O)CC2)ccc1[N+](=O)[O-])c1ccccc1 (stereo unspecified),15,0.9,1,0,0.9,-18
CCN(CC)C(=O)CSc1nc2c(sc(=S)n2CC)c(=O)n1-c1ccccc1,22,1.1,1.1,0,0.8,4
C=CCOc1cccc(CNc2ccc3[nH]c(=O)[nH]c3c2)c1,30,0.8,0.6,2,0.7,-3
S=C1NC2(CCCC2)Nc2ccccc21,6,1.7,2.3*,0,0.9,11
Cc1cc(C(=O)Nc2nc(-c3ccccn3)cs2)ccc1[N+](=O)[O-],16,1.8,2.4*,-1,0.8,9
NC(CO)C(=O)NNCc1ccc(O)c(O)c1O (stereo unspecified),74*,0.2,0.4,1,0.3,31
CC(C)c1cccc(C(C)C)c1NC(=O)c1ccccc1,1,1.1,1,0,1,2
CCOC1=C/C(=C/c2c(N)n3nc(-c4ccccc4)sc3nc2=O)C=CC1=O,69*,0.8,0.7,0,0.3,15
O=c1c2oc3ccccc3c2[nH]c(=S)n1-c1ccccc1,66*,0.9,0.8,0,0.3,-35
SMILES,Diaphorase inh,PMI activator,PMI act hi M6P,Redox H2O2 prof,Diaphorase act,G6PDH counter
CS(=O)(=O)c1ccc(SCC(=O)NC2CCS(=O)(=O)C2)c([N+](=O)[O-])c1 (stereo unspecified),0,1.2,1.2,-2,1,8
COc1ccc2cc3c(N)c(C(=O)NCc4ccco4)sc3nc2c1,29,0.9,0.9,2,0.7,-63
CC(=O)c1c(O)c2ccccc2n(C)c1=O,22,0.9,0.9,1,0.8,6
COc1ccc(N(C)C(=O)Nc2ccc3nsnc3c2)cc1,62*,0.4,0.3,-2,0.4,22
N#CC(c1nc2ccccc2nc1N1CCCC1)S(=O)(=O)c1ccccc1 (stereo unspecified),53*,0.9,1.1,0,0.5,29
Oc1ccc(CNc2ccc(F)cc2)c2cccnc12,77*,0.6,0.3,0,0.2,26
CC1CC2(C)Oc3ccccc3CC2C(C)C1CNCCCN(C)C (stereo unspecified),0,1.1,1.1,0,1,10
Cc1ccc(NC(=O)/C(=C\c2ccc([N+](=O)[O-])cc2)NC(=O)c2ccccc2)cc1,-5,1.1,1.1,-4,1.1,9
Cc1ccc(N=Cc2c(O)ccc3ccccc23)cc1F,18,0.7,0.5,0,0.8,45
Cc1ccc(N/N=C2\CCS(=O)(=O)c3sccc32)cc1,15,1.8,2.8*,-1,0.8,-4
COc1ccc(-c2cc(C(F)(F)F)nc(S(=O)(=O)CCCC(=O)Nc3cccnc3Cl)n2)cc1OC,-7,1.2,1.1,-1,1.1,1
COc1cccc(OC)c1OCCCN1CCOCC1,53*,0.9,1,-1,0.5,8
COc1cccc(C2CC(=O)N3CN(c4cccc(Cl)c4C)CSC3=C2C#N)c1OC (stereo unspecified),51*,0.6,1,-2,0.5,8
S=c1[nH]nc(-c2ccco2)n1/N=C/C=C/c1ccccc1,57*,0.8,0.9,0,0.4,1
S=C(Nc1ccc(Cl)cc1)Nc1cccc2cnccc12,51*,0.7,0.9,1,0.5,33
CC(C)(C)n1nc2c(c1NC(=O)Cc1ccccc1)CS(=O)(=O)C2,1,1.1,1,0,1,4
COC(=O)c1ccc2c(c1O)C(=O)c1ccccc1C2=O,11,1,1.2,0,0.9,53*
CC(=O)/C(=N/Nc1cccc(Cl)c1)N1CCOCC1,13,1.6,2*,0,0.9,1
CCOC(=O)c1sc(NC(C)=O)nc1C,3,1,1.1,0,1,2
Oc1ccc(/C=N/Nc2cc(N3CCCC3)nc(N3CCCC3)n2)cc1,24,0.7,0.4,-8,0.8,52*
